Experimental data reported in ChEMBL document CHEMBL2203235, “Optimization of a natural product-based class of γ-secretase modulators” (J Med Chem, 2012).

How the values were obtained:
CHO-2B7 = experiment: Modulation of gamma secretase in CHO-2B7 cells assessed as reduction in amyloid beta 40 level at 20 uM after 5 hrs by MSD ELISA; format: cell-based; design: scale not given: the % may be the effect or the level left; details: Cricetulus griseus
[1] = Metabolic stability in human liver microsomes assessed as compound remaining at 1 uM at 60 mins by LC/MS/MS analysis in absence of NADPH; format: ADME, Microsome; details: liver microsomes, read-out: Stability
Outline: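 Human liver microsomes were run without NADPH as a qualitative read of susceptibility to enzymatic hydrolysis. The read-out was percent parent remaining at 60 min.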

[2] = Modulation of gamma secretase in CHO-2B7 cells assessed as reduction in amyloid beta 42 level after 5 hrs by MSD ELISA; format: cell-based; details: Cricetulus griseus, CHO-2B7, 5 h
Liver microsomes = experiment: Metabolic stability in human liver microsomes at 1 uM after 60 mins by LC/MS/MS analysis; details: 1 h
[3] = Modulation of gamma secretase in CHO-2B7 cells assessed as reduction in amyloid beta 40 level after 5 hrs by MSD ELISA; format: cell-based; details: Cricetulus griseus, CHO-2B7, 5 h

Stability (Liver microsomes)	SMILES	Activity (CHO-2B7)	remaining at 1 h, 1 µM [1]	IC50 [2]	IC50 [3]
	C[C@@H]1C[C@H](COC(=O)N(C)C)O[C@H]2[C@H]1[C@@]1(C)CC[C@@]34C[C@@]35CC[C@H](O[C@H]3CN(C(=O)CC6CC6)CCO3)C(C)(C)[C@@H]5CC[C@H]4[C@]1(C)[C@H]2O	63%	81%	1200 nM	
Stable	CC(C)[C@@H](OC(=O)N1CCC1)[C@H]1C[C@@H](C)[C@H]2[C@H](O1)[C@H](O)[C@@]1(C)[C@@H]3CC[C@H]4C(C)(C)[C@@H](OC(=O)NC5CCOCC5)CC[C@@]45C[C@@]35CC[C@]21C	27%		3000 nM	
Stable	CC(C)[C@@H](OC(=O)N1CCC1)[C@H]1C[C@@H](C)[C@H]2[C@H](O1)[C@H](O)[C@@]1(C)[C@@H]3CC[C@H]4C(C)(C)[C@@H](OC(=O)N5CCC(F)(F)CC5)CC[C@@]45C[C@@]35CC[C@]21C	12%		9100 nM	
Stable	CCO[C@@H]([C@H]1C[C@@H](C)[C@H]2[C@H](O1)[C@H](O)[C@@]1(C)[C@@H]3CC[C@H]4C(C)(C)[C@@H](OC(=O)N5CCNC(C(F)(F)F)C5)CC[C@@]45C[C@@]35CC[C@]21C)C(C)(C)O (some centres not stated)	31%		390 nM	
	CNC(=O)O[C@H](C(C)C)[C@H]1C[C@@H](C)[C@H]2[C@H](O1)[C@H](O)[C@@]1(C)[C@@H]3CC[C@H]4C(C)(C)[C@@H](O[C@H]5CNCCO5)CC[C@@]45C[C@@]35CC[C@]21C		95%	480 nM	4300 nM
	CC(C)[C@@H](OC(N)=O)[C@H]1C[C@@H](C)[C@H]2[C@H](O1)[C@H](O)[C@@]1(C)[C@@H]3CC[C@H]4C(C)(C)[C@@H](OC(N)=O)CC[C@@]45C[C@@]35CC[C@]21C		103%	700 nM	1200 nM
	C[C@@H]1C[C@H](COC(N)=O)O[C@H]2[C@H]1[C@@]1(C)CC[C@@]34C[C@@]35CC[C@H](O[C@H]3CN(C(=O)CC6CC6)CCO3)C(C)(C)[C@@H]5CC[C@H]4[C@]1(C)[C@H]2O		77%	840 nM	35000 nM
	CC(C)[C@@H](OC(=O)N(C)C)[C@H]1C[C@@H](C)[C@H]2[C@H](O1)[C@H](O)[C@@]1(C)[C@@H]3CC[C@H]4C(C)(C)[C@@H](O)CC[C@@]45C[C@@]35CC[C@]21C		81%	1000 nM	10000 nM
	COC(=O)OC[C@H]1C[C@@H](C)[C@H]2[C@H](O1)[C@H](O)[C@@]1(C)[C@@H]3CC[C@H]4C(C)(C)[C@@H](O[C@H]5CN(C(=O)CC6CC6)CCO5)CC[C@@]45C[C@@]35CC[C@]21C	46%	59%	330 nM	
	CNC(=O)OC[C@H]1C[C@@H](C)[C@H]2[C@H](O1)[C@H](O)[C@@]1(C)[C@@H]3CC[C@H]4C(C)(C)[C@@H](O[C@H]5CN(C(=O)CC6CC6)CCO5)CC[C@@]45C[C@@]35CC[C@]21C		81%	350 nM	81000 nM
	CNC(=O)O[C@H](C(C)C)[C@H]1C[C@@H](C)[C@H]2[C@H](O1)[C@H](O)[C@@]1(C)[C@@H]3CC[C@H]4C(C)(C)[C@@H](O)CC[C@@]45C[C@@]35CC[C@]21C		96%	890 nM	8500 nM
Stable	CC(C)[C@@H](OC(=O)N1CCC1)[C@H]1C[C@@H](C)[C@H]2[C@H](O1)[C@H](O)[C@@]1(C)[C@@H]3CC[C@H]4C(C)(C)[C@@H](O[C@H]5CN(C(=O)CNS(=O)(=O)C(F)(F)F)CCO5)CC[C@@]45C[C@@]35CC[C@]21C	49%		1300 nM	
Stable	CC(C)[C@@H](OC(=O)N1CCC1)[C@H]1C[C@@H](C)[C@H]2[C@H](O1)[C@H](O)[C@@]1(C)[C@@H]3CC[C@H]4C(C)(C)[C@@H](O[C@H]5CN(CC(=O)O)CCO5)CC[C@@]45C[C@@]35CC[C@]21C	41%		700 nM	
	CC(C)[C@@H](OC(=O)N(C)C)[C@H]1C[C@@H](C)[C@H]2[C@H](O1)[C@H](O)[C@@]1(C)[C@@H]3CC[C@H]4C(C)(C)[C@@H](O[C@H]5CNCCO5)CC[C@@]45C[C@@]35CC[C@]21C		114%	580 nM	5900 nM
	CC(C)[C@@H](OC(=O)N(C)C)[C@H]1C[C@@H](C)[C@H]2[C@H](O1)[C@H](O)[C@@]1(C)[C@@H]3CC[C@H]4C(C)(C)[C@@H](OC(=O)NC5CNC5)CC[C@@]45C[C@@]35CC[C@]21C		113%	300 nM	9500 nM
Stable	CCO[C@@H]([C@H]1C[C@@H](C)[C@H]2[C@H](O1)[C@H](O)[C@@]1(C)[C@@H]3CC[C@H]4C(C)(C)[C@@H](OC(=O)NCCNS(=O)(=O)C(F)(F)F)CC[C@@]45C[C@@]35CC[C@]21C)C(C)(C)O	13%		710 nM	
	CC(=O)O[C@@H]([C@H]1C[C@@H](C)[C@H]2[C@H](O1)[C@H](O)[C@@]1(C)[C@@H]3CC[C@H]4C(C)(C)[C@@H](O[C@H]5CN(C(=O)CC6CC6)CCO5)CC[C@@]45C[C@@]35CC[C@]21C)C(C)(C)O	38%	2%	130 nM	
	CNC(=O)O[C@H](C(C)C)[C@H]1C[C@@H](C)[C@H]2[C@H](O1)[C@H](O)[C@@]1(C)[C@@H]3CC[C@H]4C(C)(C)[C@@H](OC(N)=O)CC[C@@]45C[C@@]35CC[C@]21C	40%	117%	950 nM	
	C=C(C)CO[C@@H]([C@H]1C[C@@H](C)[C@H]2[C@H](O1)[C@H](O)[C@@]1(C)[C@@H]3CC[C@H]4C(C)(C)[C@@H](O[C@H]5CN(C6COC6)CCO5)CC[C@@]45C[C@@]35CC[C@]21C)C(C)(C)O		84%	340 nM	11000 nM
	CC(C)[C@@H](OC(N)=O)[C@H]1C[C@@H](C)[C@H]2[C@H](O1)[C@H](O)[C@@]1(C)[C@@H]3CC[C@H]4C(C)(C)[C@@H](O[C@H]5CNCCO5)CC[C@@]45C[C@@]35CC[C@]21C		108%	650 nM	1700 nM
	CC(=O)O[C@@H]([C@H]1C[C@@H](C)[C@H]2[C@H](O1)[C@H](O)[C@@]1(C)[C@@H]3CC[C@H]4C(C)(C)[C@@H](OC(N)=O)CC[C@@]45C[C@@]35CC[C@]21C)C(C)(C)O	37%		200 nM	
	CC(C)CO[C@@H]([C@H]1C[C@@H](C)[C@H]2[C@H](O1)[C@H](O)[C@@]1(C)[C@@H]3CC[C@H]4C(C)(C)[C@@H](O[C@H]5CN(C6COC6)CCO5)CC[C@@]45C[C@@]35CC[C@]21C)C(C)(C)O		78%	3000 nM	6000 nM
	CC(C)O[C@@H]([C@H]1C[C@@H](C)[C@H]2[C@H](O1)[C@H](O)[C@@]1(C)[C@@H]3CC[C@H]4C(C)(C)[C@@H](O[C@H]5CN(C6COC6)CCO5)CC[C@@]45C[C@@]35CC[C@]21C)C(C)(C)O		105%	440 nM	2800 nM
	CC(=O)O[C@H](C(C)C)[C@H]1C[C@@H](C)[C@H]2[C@H](O1)[C@H](O)[C@@]1(C)[C@@H]3CC[C@H]4C(C)(C)[C@@H](O)CC[C@@]45C[C@@]35CC[C@]21C		0%	780 nM	7500 nM
	CO[C@@H]([C@H]1C[C@@H](C)[C@H]2[C@H](O1)[C@H](O)[C@@]1(C)[C@@H]3CC[C@H]4C(C)(C)[C@@H](O[C@H]5CN(C6COC6)CCO5)CC[C@@]45C[C@@]35CC[C@]21C)C(C)(C)O		93%	690 nM	9900 nM
	CC(=O)O[C@@H]([C@H]1C[C@@H](C)[C@H]2[C@H](O1)[C@H](O)[C@@]1(C)[C@@H]3CC[C@H]4C(C)(C)[C@@H](OC(=O)N5CCC5)CC[C@@]45C[C@@]35CC[C@]21C)C(C)(C)O		17%	510 nM	15000 nM

SMILES	Stability (Liver microsomes)	Activity (CHO-2B7)	remaining at 1 h, 1 µM [1]	IC50 [2]	IC50 [3]
CCO[C@@H]([C@H]1C[C@@H](C)[C@H]2[C@H](O1)[C@H](O)[C@@]1(C)[C@@H]3CC[C@H]4C(C)(C)[C@@H](OC(N)=O)CC[C@@]45C[C@@]35CC[C@]21C)C(C)(C)O	Stable		116%	210 nM	3900 nM
CCO[C@@H]([C@H]1C[C@@H](C)[C@H]2[C@H](O1)[C@H](O)[C@@]1(C)[C@@H]3CC[C@H]4C(C)(C)[C@@H](OC(=O)NC)CC[C@@]45C[C@@]35CC[C@]21C)C(C)(C)O	Stable	47%		360 nM	
CCO[C@@H]([C@H]1C[C@@H](C)[C@H]2[C@H](O1)[C@H](O)[C@@]1(C)[C@@H]3CC[C@H]4C(C)(C)[C@@H](OC(=O)NC5CNC5)CC[C@@]45C[C@@]35CC[C@]21C)C(C)(C)O	Stable		92%	53 nM	1900 nM
CC(C)[C@@H](OC(=O)N1CCC1)[C@H]1C[C@@H](C)[C@H]2[C@H](O1)[C@H](O)[C@@]1(C)[C@@H]3CC[C@H]4C(C)(C)[C@@H](OC(=O)N5CCOCC5)CC[C@@]45C[C@@]35CC[C@]21C	Stable		104%	360 nM	11000 nM
